# According to PubChem BioAssay:
# The other results are listed elsewhere or left out. Values without a mark were called inactive. Active and inactive are the calls of the source.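 The calls were made as follows: active = substances whose mean melting-temperature shift, as a percentage of the reference inhibitor's shift, reaches about 5.3% (limit read from the data); inactive = the rest.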
# Biological target: Carboxy-terminal domain RNA polymerase II polypeptide A small phosphatase 1 (Homo sapiens) (UniProt Q9GZU7)
# Assay: SCP1 melting temperature change from compounds – biophysical, differential scanning fluorimetry, orthogonal assay for Scp-1 inhibitor project, confirmation (AID 540329);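 also: 0% = Tm of DMSO wells and 100% = Tm with sodium orthovanadate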
# Conditions: Recombinant SCP1, Sypro Orange thermal shift Tm; at 40 µM; hits give high values
# Procedure, shortened: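 Test system – Scp-1 catalytic domain protein (residues 76-261) · Quantity – 10 µM Scp-1 stock · Buffer or medium – Tris acetate pH 5.5, MgCl2, Tween-20 · Dosing – single compound dose, delivered from a 10 mM stock · Schedule – 20-95 °C thermal ramp · Measured by – Sypro Orange fluorescence thermal melt · Read-out basis – melting temperature shift relative to vanadate · Control set – vanadate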
# Chain of Carboxy-terminal domain RNA polymerase II polypeptide A small phosphatase 1 (Homo sapiens) (Q9GZU7 76-261 limits assumed): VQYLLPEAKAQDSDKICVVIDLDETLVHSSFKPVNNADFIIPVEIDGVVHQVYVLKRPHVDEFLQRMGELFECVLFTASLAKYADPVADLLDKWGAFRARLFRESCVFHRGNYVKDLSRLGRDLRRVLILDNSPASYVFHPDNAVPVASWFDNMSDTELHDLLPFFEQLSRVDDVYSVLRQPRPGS
row,Compound,thermal shift relative to vanadate control
1,Cc1c(CCC(=O)O)c(=O)oc2c(C)c(OCc3ccccc3Cl)ccc12,-3.47%
2,Cc1c(Cl)cnc(NC(=O)COC(=O)c2ccc(S(=O)(=O)NCc3ccco3)cc2)c1Cl,10.3% (active)
3,N#Cc1c(-c2cccs2)nc(SCC(=O)c2ccc(Br)cc2)[nH]c1=O,-2.02%
4,O=S(=O)(Nc1ccccc1Cl)c1cccc2nsnc12,-16.9%
5,O=C(c1ccc(CS(=O)(=O)c2ccccc2)o1)N1CCN(c2ccccc2)CC1,-3.55%
6,Cc1nn(-c2cc(Cl)ccc2N)c(=O)c2ccccc12,-6.02%
7,Cc1ccn2c(=O)nc(SCC(=O)NCc3ccc4c(c3)OCO4)nc2c1,-9.63%
8,O=C(COC(=O)c1cnc(Cl)c(Cl)c1)NCc1ccco1,-1.58%
9,O=C(CCNC(=O)c1ccccc1)NN=Cc1ccc(Br)o1,-12.5%
10,CN(c1ccccc1)S(=O)(=O)c1ccc(Cl)c(C(=O)OCC(=O)NCc2ccco2)c1,-14.8%
11,CCOc1ccccc1/C=c1\sc2nc(-c3ccco3)nn2c1=O,4.79%
12,O=C(CCC(=O)N/N=C/c1ccc(Br)o1)N/N=C/c1ccc(Br)o1,-1.53%
13,Cc1oc2c(C)c3oc(=O)c(CC(=O)N[C@@H](CC(C)C)C(=O)N[C@@H](Cc4ccccc4)C(=O)O)c(C)c3cc2c1C,-12.3%
14,CC1CCN(c2ccc(S(=O)(=O)Nc3cc(C(=O)O)cc(C(=O)O)c3)cc2[N+](=O)[O-])CC1,15% (active)
